{
  "source": "ChEMBL document CHEMBL3745688",
  "about": "“Discovery of novel hybrids of diaryl-1,2,4-triazoles and caffeic acid as dual inhibitors of cyclooxygenase-2 and 5-lipoxygenase for cancer therapy” (Eur J Med Chem, 2016)",
  "key": {"A549 [1]": {"tested_on": "A549", "assay": "Induction of apoptosis in human A549 cells assessed as viable cells at 25 uM after 72 hrs by annexinV-APC/7-AAD staining based flow cytometry (reference value: 92.08%)", "assay_type": "functional", "conditions": "A549, 72 h, read-out: Activity"}, "[2]": {"assay": "Antiproliferative activity against human Caco2 cells after 72 hrs by MTT assay", "assay_type": "functional, cell-based", "conditions": "Caco-2, 72 h", "outline": "(§1)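 Cells seeded at 5×10^4/well, grown 24 h at 37 °C in 5% CO₂, then exposed to compounds dissolved in DMSO at a range of concentrations for 72 h. MTT (5 mg/mL in PBS) added for 4 h, then OD read at 570 nm. IC50 taken from dose-response curves, mean ± S.D. of three independent experiments.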"}, "[3]": {"assay": "Antiproliferative activity against human PC3 cells after 72 hrs by MTT assay", "assay_type": "functional, cell-based", "conditions": "PC-3, 72 h", "outline": "as §1"}, "A549 [4]": {"tested_on": "A549", "assay": "Cell cycle arrest in human A549 cells assessed as accumulation at G2 phase at 25 uM after 72 hrs by propidium iodide staining based flow cytometry (reference value: 3.88%)", "assay_type": "functional"}, "A549 [5]": {"tested_on": "A549", "assay": "Induction of apoptosis in human A549 cells assessed as necrotic cells at 25 uM after 72 hrs by annexinV-APC/7-AAD staining based flow cytometry (Rvb =0.41%)", "assay_type": "functional"}, "A549 [6]": {"tested_on": "A549", "assay": "Cell cycle arrest in human A549 cells assessed as accumulation at G1 phase at 1 uM after 72 hrs by propidium iodide staining based flow cytometry (reference value: 53.66%)", "assay_type": "functional"}, "[7]": {"assay": "Selectivity index, ratio of IC50 for rat COX2 to IC50 for calf COX1", "outline": "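Ratio of COX-2 IC50 to COX-1 IC50. COX-2 was measured in rat peritoneal macrophages: 1.0×10^6/well in RPMI 1640 with 5% FCS, grown 24 h, COX-1 inactivated with 1 mM aspirin, COX-2 induced with LPS 1 µg/mL for 6 h, compound added for 30 min, then arachidonic acid 10 µM for 20 min, PGE2 read by EIA. COX-1 was measured in calf aortic endothelial cells by 6-keto-PGF1α radioimmunoassay.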"}, "[8]": {"molecular_target": "T1, Prostaglandin G/H synthase 2 (Rattus norvegicus, UniProt P35355)", "T1 sequence (P35355 whole entry)": "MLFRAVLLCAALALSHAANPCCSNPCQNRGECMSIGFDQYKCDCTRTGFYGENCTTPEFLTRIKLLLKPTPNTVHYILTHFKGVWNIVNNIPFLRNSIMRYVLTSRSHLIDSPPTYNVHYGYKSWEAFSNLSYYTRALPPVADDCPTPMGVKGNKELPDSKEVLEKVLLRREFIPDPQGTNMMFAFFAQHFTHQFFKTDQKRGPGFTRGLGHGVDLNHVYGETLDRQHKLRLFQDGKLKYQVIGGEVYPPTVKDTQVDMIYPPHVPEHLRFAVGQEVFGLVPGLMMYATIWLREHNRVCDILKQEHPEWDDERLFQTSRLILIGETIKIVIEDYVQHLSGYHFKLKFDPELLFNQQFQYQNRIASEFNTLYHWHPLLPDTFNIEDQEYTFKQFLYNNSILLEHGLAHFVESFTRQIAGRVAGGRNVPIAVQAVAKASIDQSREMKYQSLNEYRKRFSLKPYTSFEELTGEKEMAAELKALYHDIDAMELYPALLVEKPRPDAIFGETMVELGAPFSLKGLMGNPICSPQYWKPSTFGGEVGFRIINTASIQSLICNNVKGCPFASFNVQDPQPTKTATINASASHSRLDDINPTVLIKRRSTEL", "assay": "Inhibition of COX2 in rat abdominal macrophages assessed as PGE2 production pretreated for 30 mins followed by addition of 10 uM arachidonic acid as substrate for 20 mins by EIA"}, "A549 [9]": {"tested_on": "A549", "assay": "Cell cycle arrest in human A549 cells assessed as accumulation at S phase at 25 uM after 72 hrs by propidium iodide staining based flow cytometry (reference value: 42.46%)", "assay_type": "functional"}, "A549 [10]": {"tested_on": "A549", "assay": "Cell cycle arrest in human A549 cells assessed as accumulation at S phase at 1 uM after 72 hrs by propidium iodide staining based flow cytometry (reference value: 42.46%)", "assay_type": "functional"}, "A549 [11]": {"tested_on": "A549", "assay": "Cell cycle arrest in human A549 cells assessed as accumulation at S phase at 5 uM after 72 hrs by propidium iodide staining based flow cytometry (reference value: 42.46%)", "assay_type": "functional"}, "A549 [12]": {"tested_on": "A549", "assay": "Induction of apoptosis in human A549 cells assessed as early apoptotic cells at 25 uM after 72 hrs by annexinV-APC/7-AAD staining based flow cytometry (reference value: 5.7%)", "assay_type": "functional"}, "[13]": {"molecular_target": "T2, Prostaglandin G/H synthase 1 (Bos taurus, UniProt O62664)", "T2 sequence (O62664 whole entry)": "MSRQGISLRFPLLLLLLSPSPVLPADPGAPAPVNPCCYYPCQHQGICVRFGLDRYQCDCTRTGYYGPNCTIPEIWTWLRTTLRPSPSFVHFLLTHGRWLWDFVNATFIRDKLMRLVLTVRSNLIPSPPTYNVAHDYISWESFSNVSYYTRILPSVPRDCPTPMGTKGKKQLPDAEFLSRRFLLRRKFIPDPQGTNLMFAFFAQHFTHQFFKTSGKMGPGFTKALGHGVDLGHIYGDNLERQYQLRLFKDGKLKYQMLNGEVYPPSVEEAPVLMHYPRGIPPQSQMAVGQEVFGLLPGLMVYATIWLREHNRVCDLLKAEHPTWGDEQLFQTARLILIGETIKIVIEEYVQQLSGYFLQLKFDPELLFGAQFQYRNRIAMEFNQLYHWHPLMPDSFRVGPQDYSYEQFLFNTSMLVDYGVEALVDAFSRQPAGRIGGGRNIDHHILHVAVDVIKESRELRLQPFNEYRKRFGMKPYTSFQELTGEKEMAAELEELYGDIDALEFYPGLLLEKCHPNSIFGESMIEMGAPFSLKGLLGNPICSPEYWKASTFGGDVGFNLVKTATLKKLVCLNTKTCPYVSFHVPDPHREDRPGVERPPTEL", "assay": "Inhibition of COX1 in calf endotheliocyte assessed as 6keto-PGF1alpha production pretreated for 20 mins followed by addition of 10 uM arachidonic acid as substrate for 20 mins by radioimmuno assay", "outline": "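Endothelial cells from neonatal calf thoracic aorta plated at 1.0×10^6 in DMEM with 10% FBS and grown 24 h at 37 °C in 5% CO₂. Compound or DMSO added for 20 min, then arachidonic acid (10 μM) for another 20 min. 6-keto-PGF1α in the medium quantified by radioimmunoassay. IC50 is the mean of four determinations.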"}, "A549 [14]": {"tested_on": "A549", "assay": "Cell cycle arrest in human A549 cells assessed as accumulation at G1 phase at 25 uM after 72 hrs by propidium iodide staining based flow cytometry (reference value: 53.66%)", "assay_type": "functional"}, "[15]": {"assay": "Antiproliferative activity against mouse B16F10 cells after 72 hrs by MTT assay", "assay_type": "functional, cell-based", "conditions": "B16-F10, 72 h", "outline": "as §1"}, "A549 [16]": {"tested_on": "A549", "assay": "Induction of apoptosis in human A549 cells assessed as late apoptotic cells at 25 uM after 72 hrs by annexinV-APC/7-AAD staining based flow cytometry (reference value: 1.81%)", "assay_type": "functional"}, "A549 [17]": {"tested_on": "A549", "assay": "Induction of apoptosis in human A549 cells assessed as late apoptotic cells at 1 uM after 72 hrs by annexinV-APC/7-AAD staining based flow cytometry (reference value: 1.81%)", "assay_type": "functional"}, "A549 [18]": {"tested_on": "A549", "assay": "Induction of apoptosis in human A549 cells assessed as viable cells at 1 uM after 72 hrs by annexinV-APC/7-AAD staining based flow cytometry (reference value: 92.08%)", "assay_type": "functional", "conditions": "A549, 72 h, read-out: Activity"}},
  "data": [
    {"smiles": "CS(=O)(=O)c1ccc(-c2nc(SCCCOC(=O)/C=C/c3ccc(O)c(O)c3)nn2-c2ccc(F)cc2)cc1", "values": [
      {"measurement": "viability at 25 µM", "setting": "A549 [1]", "result": 55.1, "unit": "%"},
      {"measurement": "IC50", "setting": "[2]", "result": 11.2, "unit": "µM"},
      {"measurement": "IC50", "setting": "[3]", "result": 10.1, "unit": "µM"},
      {"measurement": "Activity", "setting": "A549 [4]", "result": 20.53, "unit": "%"},
      {"measurement": "Activity", "setting": "A549 [5]", "result": 1.51, "unit": "%"},
      {"measurement": "Activity", "setting": "A549 [6]", "result": 49.85, "unit": "%"},
      {"measurement": "Ratio IC50", "setting": "[7]", "result": 0.014},
      {"measurement": "IC50", "setting": "[8]", "result": 0.18, "unit": "µM"},
      {"measurement": "Activity", "setting": "A549 [9]", "result": 32.19, "unit": "%"},
      {"measurement": "Activity", "setting": "A549 [10]", "result": 42.92, "unit": "%"},
      {"measurement": "Activity", "setting": "A549 [11]", "result": 40.9, "unit": "%"},
      {"measurement": "Activity", "setting": "A549 [12]", "result": 37.2, "unit": "%"},
      {"measurement": "IC50", "setting": "[13]", "result": 12.6, "unit": "µM"},
      {"measurement": "Activity", "setting": "A549 [14]", "result": 47.29, "unit": "%"},
      {"measurement": "IC50", "setting": "[15]", "result": 10.4, "unit": "µM"},
      {"measurement": "Activity", "setting": "A549 [16]", "result": 6.15, "unit": "%"},
      {"measurement": "Activity", "setting": "A549 [17]", "result": 3.13, "unit": "%"},
      {"measurement": "viability at 1 µM", "setting": "A549 [18]", "result": 86.2, "unit": "%"}
    ]}
  ]
}
